The values that follow come from ChEMBL document CHEMBL1138155, “A lactosylated steroid contributes in vivo therapeutic benefits in experimental models of mouse lymphoma and human glioblastoma” (J Med Chem, 2006).

In data set [1] the test system is A549. Description: Cytotoxicity against human A549 NSCLC cell line. The data set is classed as functional, cell-based. The essentials:
(§1)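 Colorimetric MTT assay on cultured human cancer cells after 3 days of continuous drug exposure. IC50 is the concentration that reduces overall cell-population growth by 50% relative to untreated cells.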

The subject of a further data set is HCT-15. Description: Cytotoxicity against human HCT15 colon cancer cell line. It counts as functional, cell-based. The essentials:
as §1

Data set [2] concerns PC-3. Put plainly: Antimigratory activity against human PC3 prostate cancer cell line at 100 nM after 22h. The following applies: PC-3, 22 h. It counts as functional. The essentials: (§2)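 Computer-assisted videomicroscopy tracking of living cultured cells, one image every 4 min over 24 h; migration scored as maximum relative distance from origin (MRDO) per cell, read at 12 or 22 h with compound at 100 nM or without (control). Control normalized to 0%. Triplicate analyses, 121–184 cells per condition; mean ± standard error.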

A further data set concerns Mus musculus. Put plainly: Toxicity in mice at 160 mg/kg, ip 28 days post dose. The data set is classed as organism-based. Details: dose 160 mg/kg, route intraperitoneal. Conditions: in vivo, 672 h. The essentials:
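Healthy, non-tumor-grafted mice received a single acute ip dose of 160 mg/kg. Body weight and survival were recorded over at least 28 days after dosing to detect toxic effects.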

A further data set deals with Hs 683. Put plainly: Cytotoxicity against human Hs683 cancer cell line. The data set is classed as functional, cell-based. The essentials: as §1
For data set [3], the system named is PC-3. Description: Cytotoxicity against human PC3 prostate cancer cell line. It counts as functional, cell-based. The essentials:
as §1

Data set [4] has as its system U373 MG. Description: Cytotoxicity against human U373 glioblastoma cell line. It counts as functional, cell-based, U-373MG ATCC. The essentials: as §1
Data set [5] concerns A549. Description: Antimigratory activity against human A549 NSCLC cell line at 100 nM after 12h. The following applies: A549, 12 h. It counts as functional. An outline of the steps: as §2
In data set [6] the test system is A549. Description: Antimigratory activity against human A549 NSCLC cell line at 100 nM after 22h. It counts as functional. The following applies: A549, 22 h. The essentials: as §2
Data set [7] relates to PC-3. Put plainly: Antimigratory activity against human PC3 prostate cancer cell line at 100 nM after 12h. It counts as functional. The following applies: PC-3, 12 h. An outline of the steps:
as §2

Data set [8] relates to U373 MG. Put plainly: Antimigratory activity against human U373 glioblastoma cell line at 100 nM after 12h. It counts as functional, U-373MG ATCC. The essentials: as §2
Data set [9] relates to U373 MG. Put plainly: Antimigratory activity against human U373 glioblastoma cell line at 100nM after 22h. It counts as functional, U-373MG ATCC. The essentials:
as §2

In the next data set the test system is MCF7. Description: Cytotoxicity against human MCF7 breast cancer cell line. The data set is classed as functional, cell-based. The essentials: as §1

The IC50 is the point on the concentration scale where inhibition reaches its midpoint. Broadly, the inhibition is the change of the read-out against control, counted positive when it falls. As to `COc1ccc(OC)c([C@@H]2C[C@H]3[C@@H]4CC=C5C[C@@H](O[C@H]6O[C@@H](C)[C@@H](O)[C@@H](O)[C@@H]6O)CC[C@]5(C)[C@H]4CC[C@]3(C)[C@H]2[C@H](C)O[C@H]2O[C@@H](C)[C@@H](O)[C@@H](O)[C@@H]2O)c1`, the IC50 in the data set with A549 [1], in the data set on HCT-15, with Hs 683, with PC-3 [3], in the data set on U373 MG [4] and in the data set with MCF7 was above 10 µM in each case. The inhibition at 0.1 µM is -45% in the data set with PC-3 [2]; -6% in the data set with A549 [5]; -4% in the data set on A549 [6]; -41% in the data set on PC-3 [7]; -4% with U373 MG [8]; -4% in the data set with U373 MG [9]. Further, in the data set on Mus musculus, the Activity result is reported as “Non-toxic”.
As for `COc1ccc(OC)c([C@@H]2C[C@H]3[C@@H]4CC=C5C[C@@H](O[C@@H]6O[C@H](CO)[C@@H](O)[C@H](O)[C@H]6NC(C)=O)CC[C@]5(C)[C@H]4CC[C@]3(C)[C@H]2C(C)=O)c1`, the IC50 with A549 [1], in the data set with HCT-15, in the data set with Hs 683, in the data set with PC-3 [3], in the data set with U373 MG [4] and in the data set on MCF7 was above 10 µM each time. In addition, the inhibition at 0.1 µM with PC-3 [2] is 12%; with A549 [5], -39%; with A549 [6] it was -39%; in the data set with PC-3 [7], 11%; with U373 MG [8] it was -17%; in the data set on U373 MG [9], -3%. The Activity entry in the data set on Mus musculus is recorded as “Non-toxic”.
For `COc1ccc(OC)c([C@@H]2C[C@H]3[C@@H]4CC=C5C[C@@H](O[C@H]6O[C@H](CO[C@@H]7O[C@H](CO)[C@@H](O)[C@H](O)[C@H]7O)[C@@H](O)[C@H](O)[C@H]6O)CC[C@]5(C)[C@H]4CC[C@]3(C)[C@H]2C(C)=O)c1`, the IC50 in the data set with A549 [1], in the data set on HCT-15, with Hs 683, with PC-3 [3], in the data set on U373 MG [4] and in the data set on MCF7 was above 10 µM each time. The inhibition at 0.1 µM is -1% in the data set with PC-3 [2]; 0% with A549 [5]; -4% in the data set on A549 [6]; 11% in the data set with PC-3 [7]; 0% with U373 MG [8]; -1% in the data set with U373 MG [9]. The Activity entry with Mus musculus was “Non-toxic”.
As to `COc1ccc(OC)c([C@@H]2C[C@H]3[C@@H]4CC=C5C[C@@H](O[C@@H]6O[C@H](CO[C@H]7O[C@H](CO)[C@@H](O)[C@H](O)[C@H]7O)[C@@H](O)[C@H](O)[C@H]6O)CC[C@]5(C)[C@H]4CC[C@]3(C)[C@H]2C(C)=O)c1`, the IC50 in the data set on A549 [1], in the data set on HCT-15, in the data set on Hs 683, in the data set on PC-3 [3], with U373 MG [4] and in the data set with MCF7 was above 10 µM throughout. The inhibition at 0.1 µM in the data set on PC-3 [2] is -9%; in the data set with A549 [5], -34%; in the data set on A549 [6] it was -40%; in the data set with PC-3 [7], -7%; in the data set with U373 MG [8], -18%; in the data set with U373 MG [9] it was -18%. In the data set with Mus musculus, the Activity entry is “Non-toxic”.
For `COc1ccc(OC)c([C@@H]2C[C@H]3[C@@H]4CC=C5C[C@@H](O)CC[C@]5(C)[C@H]4CC[C@]3(C)[C@H]2C(C)=O)c1`, the IC50 with A549 [1], with HCT-15, in the data set on Hs 683, in the data set on PC-3 [3], in the data set on U373 MG [4] and in the data set with MCF7 was above 10 µM throughout. Besides, the inhibition at 0.1 µM in the data set with PC-3 [2] was found to be 10%; with A549 [5], 0%; with A549 [6], 6%; with PC-3 [7], 5%; in the data set with U373 MG [8], 2%; in the data set with U373 MG [9], 7%. Besides, the Activity result with Mus musculus is on record as “Non-toxic”.
In the case of `COc1ccc(OC)c([C@@H]2C[C@H]3[C@@H]4CC=C5C[C@@H](O[C@@H]6O[C@H](CO[C@H]7O[C@H](CO)[C@@H](O)[C@H](O)[C@H]7O)[C@@H](O)[C@H](O)[C@H]6O)CC[C@]5(C)[C@H]4CC[C@]3(C)[C@H]2[C@H](C)O[C@@H]2O[C@H](CO[C@H]3O[C@H](CO)[C@@H](O)[C@H](O)[C@H]3O)[C@@H](O)[C@H](O)[C@H]2O)c1`, the concentration for half-maximal inhibition (IC50) with A549 [1], in the data set on HCT-15, in the data set on Hs 683, with PC-3 [3], with U373 MG [4] and in the data set with MCF7 was above 10 µM each time. Also, the inhibition at 0.1 µM with PC-3 [2] was 10%; with A549 [5], 9%; in the data set on A549 [6], 0%; with PC-3 [7], 8%; with U373 MG [8], -14%; in the data set on U373 MG [9], -9%. The Activity result with Mus musculus is “Non-toxic”.
As to `COc1ccc(OC)c([C@@H]2C[C@H]3[C@@H]4CC=C5C[C@@H](O[C@H]6O[C@H](CO)[C@@H](O[C@@H]7O[C@H](CO)[C@H](O)[C@H](O)[C@H]7O)[C@H](O)[C@H]6O)CC[C@]5(C)[C@H]4CC[C@]3(C)[C@H]2C(C)=O)c1`, the IC50 with A549 [1], in the data set on HCT-15, in the data set on Hs 683, in the data set on PC-3 [3], with U373 MG [4] and with MCF7 was above 10 µM in each case. Also, the inhibition at 0.1 µM with PC-3 [2] is -34%; in the data set with A549 [5], 8%; with A549 [6], -5%; with PC-3 [7] it was -51%; in the data set with U373 MG [8], -29%; with U373 MG [9] it was -31%. In the data set on Mus musculus, the Activity entry is recorded as “Non-toxic”.
For the compound `COc1ccc(OC)c([C@@H]2C[C@H]3[C@@H]4CC=C5C[C@@H](O)CC[C@]5(C)[C@H]4CC[C@]3(C)[C@H]2[C@H](C)O)c1`, the IC50 in the data set on A549 [1], in the data set on HCT-15, with Hs 683, in the data set on PC-3 [3], in the data set with U373 MG [4] and in the data set on MCF7 was above 10 µM throughout. For the same compound, in the data set with Mus musculus, the Activity result was “Non-toxic”.
Turning to `COc1ccc(OC)c([C@@H]2C[C@H]3[C@@H]4CC=C5C[C@@H](O[C@@H]6O[C@H](CO)[C@@H](O[C@@H]7O[C@H](CO)[C@@H](O)[C@H](O)[C@H]7O)[C@H](O)[C@H]6O)CC[C@]5(C)[C@H]4CC[C@]3(C)[C@H]2[C@H](C)O[C@@H]2O[C@H](CO)[C@@H](O[C@@H]3O[C@H](CO)[C@@H](O)[C@H](O)[C@H]3O)[C@H](O)[C@H]2O)c1`, the IC50 in the data set on A549 [1], in the data set on HCT-15, in the data set on Hs 683, in the data set on PC-3 [3], in the data set on U373 MG [4] and with MCF7 was above 10 µM in each case. Further, the inhibition at 0.1 µM is -17% in the data set with PC-3 [2]; 4% in the data set with A549 [5]; 3% with A549 [6]; 9% in the data set on PC-3 [7]; -8% with U373 MG [8]; 4% in the data set with U373 MG [9]. In addition, in the data set on Mus musculus, the Activity entry was “Non-toxic”.
Take `COc1ccc(OC)c([C@@H]2C[C@H]3[C@@H]4CC=C5C[C@@H](O[C@H]6O[C@H](CO)[C@@H](O[C@@H]7O[C@H](CO)[C@H](O)[C@H](O)[C@H]7O)[C@H](O)[C@H]6O)CC[C@]5(C)[C@H]4CC[C@]3(C)[C@H]2[C@H](C)O[C@H]2O[C@H](CO)[C@@H](O[C@@H]3O[C@H](CO)[C@H](O)[C@H](O)[C@H]3O)[C@H](O)[C@H]2O)c1`: the IC50 in the data set on A549 [1], in the data set with HCT-15, in the data set with Hs 683, in the data set on PC-3 [3], in the data set with U373 MG [4] and in the data set on MCF7 was above 10 µM each time. The inhibition at 0.1 µM in the data set on PC-3 [2] was 15%; in the data set on A549 [5], -26%; with A549 [6], -12%; in the data set on PC-3 [7], 14%; in the data set on U373 MG [8], -12%; in the data set with U373 MG [9], -13%. In addition, in the data set on Mus musculus, the Activity result is listed as “Non-toxic”.
In the case of `COc1ccc(OC)c([C@@H]2C[C@H]3[C@@H]4CC=C5C[C@@H](O[C@H]6O[C@H](CO)[C@@H](O[C@H]7O[C@H](CO)[C@@H](O)[C@H](O)[C@H]7O)[C@H](O)[C@H]6O)CC[C@]5(C)[C@H]4CC[C@]3(C)[C@H]2C(C)=O)c1`, the IC50 in the data set on A549 [1], in the data set with HCT-15, in the data set with Hs 683, in the data set on PC-3 [3], in the data set on U373 MG [4] and with MCF7 was above 10 µM each time. The inhibition at 0.1 µM in the data set on PC-3 [2] is -5%; with A549 [5], 10%; with A549 [6] it was 5%; with PC-3 [7], -5%; in the data set with U373 MG [8], 2%; in the data set on U373 MG [9] it was -8%. Moreover, in the data set on Mus musculus, the Activity result was “Non-toxic”.
